From ChEMBL document CHEMBL1156837, “Synthesis and the biological evaluation of arylnaphthalene lignans as anti-hepatitis B virus agents” (Bioorg Med Chem, 2010)
Calls of active or inactive are those of the source. The calls are words filed in the database; no cut-off is given here.

How the values were obtained:
Hepatitis B virus [1] = test: Antiviral activity against Hepatitis B virus in human HepA2 cells assessed as reduction of HBsAg secretion after 48 hrs by enzyme immunoassay; type: functional, organism-based
Summary of the method: (§1)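 HepA2 cells (HepG2 carrying tandem-repeat full-length HBV DNA) seeded at 8 × 10⁴ cells/well in DMEM with 10% fetal calf serum, attached overnight, washed twice with PBS pH 7.0, then exposed to various concentrations in serum-free DMEM for 48 h. Secreted HBsAg and HBeAg in medium measured by enzyme immunoassay; EC50 as concentration giving 50% of untreated level; mean ± SD, n = 3.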

[2] = Cytotoxicity against human HepA2 cells after 48 hrs by MTT assay; type: cell-based
Summary of the method: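 HepA2 cells seeded in 96-well plates in DMEM and treated with various concentrations of compound for 2 days; cell number measured by MTT; CC50 taken as concentration giving cell growth at 50% of untreated cells.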

Hepatitis B virus [3] = test: Antiviral activity against Hepatitis B virus in human HepA2 cells assessed as reduction of HBsAg secretion after 48 hrs by ELISA; type: functional, organism-based; settings: HepA2, 48 h; summary of the method: as §1
Hepatitis B virus [4] = test: Antiviral activity against Hepatitis B virus in human HepA2 cells assessed as reduction of HBeAg secretion after 48 hrs by ELISA; type: functional, organism-based; settings: HepA2, 48 h; summary of the method: as §1
[5] = Cytotoxicity against human HepA2 cells assessed as effect on cell proliferation after 48 hrs by WST1 dye reduction assay; type: cell-based; settings: hepa2, 48 h
Summary of the method: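 HepA2 cells treated alongside the antigen assay in serum-free DMEM for 48 h after PBS wash; WST-1 added for 0.5 h and formazan formation used to estimate viable cells per well; mean ± SD, n = 3.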

Hepatitis B virus [6] = test: Antiviral activity against Hepatitis B virus ayw in human 1.3ES2 cells stably transfected with 1.3 fold wild type HBV ayw strain genome cells assessed as reduction of viral DNA level after 6 days by RT-PCR; type: functional, organism-based
Hepatitis B virus [7] = test: Antiviral activity against Hepatitis B virus ayw in human M33 cells containing Lamivudine resistant HBV genome with DNA polymerase L515M/M539V mutation genome cells assessed as reduction of viral DNA level after 6 days by RT-PCR; type: functional, organism-based
Summary of the method: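 M33 cells (HepG2 carrying HBV with the L515M/M539V polymerase double mutation) were maintained in DMEM with 10% FCS at 37 °C under 5% CO₂. Cells were seeded at 5 × 10⁶ per 100 mm dish and treated with graded drug concentrations in serum-free DMEM. Viral DNA was extracted from the medium and quantified by real-time PCR against an HBV plasmid standard curve (10³–10⁷ copies), reported as mean, SD, n = 3.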

Hepatitis B virus [8] = test: Antiviral activity against Hepatitis B virus ayw in human 1.3ES2 cells stably transfected with 1.3 fold wild type HBV ayw strain genome cells assessed as reduction of HbeAg mRNA level after 2 days by Northern blot; type: functional, organism-based
Summary of the method: (§2)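 1.3ES2 cells (HepG2 with 1.3 copies of HBV genome integrated) grown in DMEM with 10% fetal calf serum to confluence in 100 mm dishes, then switched to serum-free DMEM with compound (0, 1.5, 3.0, 9.0 µM) for 48 h. Total RNA Northern-hybridized with HBV DNA probe; 3.5-kb and 2.4/2.1-kb transcripts read, GAPDH mRNA as internal marker; representative of three independent experiments.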

Hepatitis B virus [9] = test: Antiviral activity against Hepatitis B virus ayw in human 1.3ES2 cells stably transfected with 1.3 fold wild type HBV ayw strain genome cells assessed as reduction of large HbsAg mRNA level after 2 days by Northern blot; type: functional, organism-based; summary of the method: as §2
Hepatitis B virus [10] = test: Antiviral activity against Hepatitis B virus ayw in human 1.3ES2 cells stably transfected with 1.3 fold wild type HBV ayw strain genome cells assessed as reduction of viral core protein level after 2 days by Western blot; type: functional, organism-based
Summary of the method: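 1.3ES2 cells in 100 mm dishes treated with compound (0, 1.5, 3.0, 9.0 µM) in serum-free DMEM for 48 h; total cell lysates resolved by SDS-PAGE and immunoblotted with mouse anti-HBV core antibody.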

Hepatitis B virus [11] = test: Suppression of large viral surface antigen promoter activity of Hepatitis B virus in human HepA2 cells at 3 uM by luciferase reporter gene assay; type: functional, organism-based
Summary of the method: (§3)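 HepA2 cells transfected by lipofectamine 2000 with HBV S1P, S2P, core, X or enhancer I/X promoter–luciferase constructs plus β-gal vector, then held in serum-free DMEM with compound (0.9 or 3.0 µM) for 48 h. Lysate luciferase normalized to protein (Bradford) and β-gal, untreated set to one; mean ± SEM, at least three independent experiments.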

Hepatitis B virus [12] = test: Suppression of major viral surface promoter activity of Hepatitis B virus in human HepA2 cells at 3 uM by luciferase reporter gene assay; type: functional, organism-based; summary of the method: as §3
Hepatitis B virus [13] = test: Suppression of viral core protein promoter activity of Hepatitis B virus in human HepA2 cells at 3 uM by luciferase reporter gene assay; type: functional, organism-based; summary of the method: as §3
Hepatitis B virus [14] = test: Suppression of enhancer 1 promoter activity of Hepatitis B virus in human HepA2 cells at 3 uM by luciferase reporter gene assay; type: functional, organism-based; summary of the method: as §3
Hepatitis B virus [15] = test: Suppression of viral X protein promoter activity of Hepatitis B virus in human HepA2 cells at 3 uM by luciferase reporter gene assay; type: functional, organism-based; summary of the method: as §3
Hepatitis B virus [16] = test: Antiviral activity against Hepatitis B virus ayw in human 1.3ES2 cells stably transfected with 1.3 fold wild type HBV ayw strain genome cells assessed as reduction of viral pregenomic RNA level after 2 days by Northern blot; type: functional, organism-based; summary of the method: as §2
Hepatitis B virus [17] = test: Antiviral activity against Hepatitis B virus ayw in human 1.3ES2 cells stably transfected with 1.3 fold wild type HBV ayw strain genome cells assessed as reduction of major HbsAg mRNA level after 2 days by Northern blot; type: functional, organism-based; summary of the method: as §2
[18] = Hepatitis B virus, HepA2, 48 h, read-out: EC50

| EC50 (Hepatitis B virus [1]; [18]) [µM] | SMILES | CC50 at 48 h [2] [µM] | other results |
| --- | --- | --- | --- |
| > 12.5 | COc1cc(-c2c3c(cc4ccc5c(c24)OCO5)C(=O)OC3)ccc1OCc1ccccc1 | > 12.5 | – |
| > 12.5 | O=C1OCc2c1cc1c(Br)cc3c(c1c2-c1cc2c(cc1Br)OCO2)OCO3 | > 12.5 | – |
| > 12.5 | COC(=O)c1c(C(=O)OC)c(-c2ccc3c(c2)OCO3)c2c3c(ccc2c1OC)OCO3 | 8.93 | – |
| > 12.5 | COC(=O)c1c(C(=O)OC)c(-c2ccc3c(c2)OCO3)c2c3c(ccc2c1O)OCO3 | 7.04 | – |
| – | BrCc1cc2ccc3c(c2c(-c2ccc4c(c2)OCO4)c1CBr)OCO3 | – | EC50 (Hepatitis B virus [1]; hepa2): Not Active |
| > 12.5 | O=C1C=Cc2cc3c(c(-c4ccc5c(c4)OCO5)c2C1=O)COC3=O | 7.49 | – |
| > 12.5 | COc1ccc(-c2c3c(cc4ccc5c(c24)OCO5)C(=O)OC3)cc1OCc1ccccc1 | > 12.5 | – |
| > 12.5 | COC(=O)c1c(C(=O)O)c(O)c2ccc3c(c2c1-c1ccc2c(c1)OCO2)OCO3 | 7.01 | – |
| > 12.5 | O=C1OC(=O)c2c1cc1ccc3c(c1c2-c1ccc2c(c1)OCO2)OCO3 | 11.8 | – |
| > 12.5 | CC(=O)OCc1cc2ccc3c(c2c(-c2ccc4c(c2)OCO4)c1C=O)OCO3 | 4.69 | – |
| – | O=C1OC(=O)c2c1cc1ccc3c(c1c2-c1ccc(OC(F)(F)F)cc1)OCO3 | – | EC50 (Hepatitis B virus [1]; hepa2): Not Active |
| – | Nc1ccn([C@@H]2CS[C@H](CO)O2)c(=O)n1 | – | inhibition (Hepatitis B virus [6]): Active; inhibition (Hepatitis B virus [7]): inactive |
| > 12.5 | O=C1OCc2c1cc1ccc3c(c1c2-c1ccc(OCc2ccccc2)c(OCc2ccccc2)c1)OCO3 | > 12.5 | – |
| > 12.5 | COc1ccc(-c2c3c(cc4ccc5c(c24)OCO5)C(=O)OC3=O)cc1OCc1ccccc1 | > 12.5 | – |
| 0.89 | O=C(O)c1cc2ccc3c(c2c(-c2ccc4c(c2)OCO4)c1CO)OCO3 | > 12.5 | – |
| – | COc1ccc(-c2c3c(cc4ccc5c(c24)OCO5)C(=O)OC3=O)cc1OC | – | EC50 (Hepatitis B virus [1]; hepa2): Not Active |
| > 12.5 | N#Cc1cc2c(c3c(-c4cc5c(cc4Br)OCO5)c4c(cc13)C(=O)OC4)OCO2 | > 12.5 | – |
| 2.18 | O=C1OCc2cc3ccc4c(c3c(-c3ccc5c(c3)OCO5)c21)OCO4 | > 12.5 | – |

| EC50 (Hepatitis B virus [1]; [18]) [µM] | SMILES | CC50 at 48 h [2] [µM] | other results |
| --- | --- | --- | --- |
| > 12.5 | O=C1OCc2c1cc1ccc3c(c1c2-c1ccc(OC(F)(F)F)cc1)OCO3 | > 12.5 | – |
| > 12.5 | COc1ccc(-c2c3c(cc4ccc5c(c24)OCO5)COC3=O)cc1OCc1ccccc1 | > 12.5 | – |
| > 12.5 | N#Cc1cc2c(c3c(-c4ccc5c(c4)OCO5)c4c(cc13)C(=O)OC4)OCO2 | > 12.5 | – |
| 0.16 | O=C1OCc2c1cc1ccc3c(c1c2-c1ccc2c(c1)OCO2)OCO3 [HELIOXANTHIN] | 11.3 | – |
| > 12.5 | O=C1OC(=O)c2c1cc1ccc3c(c1c2-c1ccc(OCc2ccccc2)c(OCc2ccccc2)c1)OCO3 | > 12.5 | – |
| > 12.5 | CCOC(=O)c1cc2ccc3c(c2c(-c2ccc4c(c2)OCO4)c1C(=O)OCC)OCO3 | > 12.5 | – |
| 3.06 | O=C1OCc2c1cc1ccc3c(c1c2-c1ccc(O)c(O)c1)OCO3 | 7.01 | – |
| 1.89 | COc1cc(-c2c3c(cc4ccc5c(c24)OCO5)C(=O)OC3)ccc1O | > 12.5 | – |
| 1.22 | CC(=O)OCc1cc2ccc3c(c2c(-c2ccc4c(c2)OCO4)c1COC(C)=O)OCO3 | 6.91 | – |
| 0.42 | CC(=O)OCc1cc2ccc3c(c2c(-c2ccc4c(c2)OCO4)c1CO)OCO3 | > 12.5 | – |
| > 12.5 | O=C1c2cc3ccc4c(c3c(-c3ccc5c(c3)OCO5)c2C(=O)N1CCO)OCO4 | > 12.5 | – |
| > 12.5 | COc1cc(-c2c3c(cc4ccc5c(c24)OCO5)C(=O)OC3=O)ccc1OCc1ccccc1 | 11.7 | – |
| 1.41 | OCc1cc2ccc3c(c2c(-c2ccc4c(c2)OCO4)c1CO)OCO3 | > 12.5 | – |
| > 12.5 | COC(=O)c1c(C(=O)O)c(OC)c2ccc3c(c2c1-c1ccc2c(c1)OCO2)OCO3 | 7.87 | – |
| – | COc1cc(-c2c3c(cc4ccc5c(c24)OCO5)COC3=O)ccc1OCc1ccccc1 | – | EC50 (Hepatitis B virus [1]; hepa2): Not Active |
| 7.64 | COc1ccc(-c2c3c(cc4ccc5c(c24)OCO5)C(=O)OC3)cc1OC | 5.86 | – |
| > 12.5 | O=C1OCc2cc3ccc4c(c3c(-c3ccc(OCc5ccccc5)c(OCc5ccccc5)c3)c21)OCO4 | > 12.5 | – |
| 2.39 | O=Cc1cc2ccc3c(c2c(-c2ccc4c(c2)OCO4)c1C=O)OCO3 | 5.31 | – |

| SMILES | EC50 (Hepatitis B virus [1]; [18]) [µM] | CC50 at 48 h [2] [µM] | other results |
| --- | --- | --- | --- |
| COc1ccc(-c2c3c(cc4ccc5c(c24)OCO5)C(=O)OC3)cc1O | 0.14 | 10.1 | EC50 (Hepatitis B virus [3]): 0.06 µM; EC50 (Hepatitis B virus [4]): 0.14 µM; Activity [5]: Non-toxic; inhibition (Hepatitis B virus [6]): Dose-dependent effect; inhibition (Hepatitis B virus [7]): Dose-dependent effect; inhibition (Hepatitis B virus [8]): Dose-dependent effect; inhibition (Hepatitis B virus [9]): Dose-dependent effect; inhibition (Hepatitis B virus [10]): Dose-dependent effect; inhibition (Hepatitis B virus [11]): Active; inhibition (Hepatitis B virus [12]): Active; inhibition (Hepatitis B virus [13]): Active; inhibition (Hepatitis B virus [14]): Active; inhibition (Hepatitis B virus [15]): inactive |
| O=C1OCc2c1cc1c(Br)cc3c(c1c2-c1ccc2c(c1)OCO2)OCO3 | > 12.5 | 6.33 | – |
| CC(=O)OCCN1C(=O)c2cc3ccc4c(c3c(-c3ccc5c(c3)OCO5)c2C1=O)OCO4 | > 12.5 | > 12.5 | inhibition (Hepatitis B virus [6]): inactive; inhibition (Hepatitis B virus [7]): inactive; inhibition (Hepatitis B virus [16]): inactive; inhibition (Hepatitis B virus [17]): inactive; inhibition (Hepatitis B virus [11]): inactive; inhibition (Hepatitis B virus [12]): inactive; inhibition (Hepatitis B virus [13]): inactive; inhibition (Hepatitis B virus [14]): inactive; inhibition (Hepatitis B virus [15]): inactive |
